How the values were obtained:
[1] = biological target: Mitogen-activated protein kinase kinase kinase 4 (Homo sapiens) (UniProt Q9Y6R4); experiment: Inhibition of MAP3K4 at 1 uM
[2] = tested on: T1, Receptor-type tyrosine-protein kinase FLT3 (Homo sapiens), P36888 [N841I]; experiment: Inhibition of FLT3 N841I mutant at 1 uM
T1 sequence (whole entry): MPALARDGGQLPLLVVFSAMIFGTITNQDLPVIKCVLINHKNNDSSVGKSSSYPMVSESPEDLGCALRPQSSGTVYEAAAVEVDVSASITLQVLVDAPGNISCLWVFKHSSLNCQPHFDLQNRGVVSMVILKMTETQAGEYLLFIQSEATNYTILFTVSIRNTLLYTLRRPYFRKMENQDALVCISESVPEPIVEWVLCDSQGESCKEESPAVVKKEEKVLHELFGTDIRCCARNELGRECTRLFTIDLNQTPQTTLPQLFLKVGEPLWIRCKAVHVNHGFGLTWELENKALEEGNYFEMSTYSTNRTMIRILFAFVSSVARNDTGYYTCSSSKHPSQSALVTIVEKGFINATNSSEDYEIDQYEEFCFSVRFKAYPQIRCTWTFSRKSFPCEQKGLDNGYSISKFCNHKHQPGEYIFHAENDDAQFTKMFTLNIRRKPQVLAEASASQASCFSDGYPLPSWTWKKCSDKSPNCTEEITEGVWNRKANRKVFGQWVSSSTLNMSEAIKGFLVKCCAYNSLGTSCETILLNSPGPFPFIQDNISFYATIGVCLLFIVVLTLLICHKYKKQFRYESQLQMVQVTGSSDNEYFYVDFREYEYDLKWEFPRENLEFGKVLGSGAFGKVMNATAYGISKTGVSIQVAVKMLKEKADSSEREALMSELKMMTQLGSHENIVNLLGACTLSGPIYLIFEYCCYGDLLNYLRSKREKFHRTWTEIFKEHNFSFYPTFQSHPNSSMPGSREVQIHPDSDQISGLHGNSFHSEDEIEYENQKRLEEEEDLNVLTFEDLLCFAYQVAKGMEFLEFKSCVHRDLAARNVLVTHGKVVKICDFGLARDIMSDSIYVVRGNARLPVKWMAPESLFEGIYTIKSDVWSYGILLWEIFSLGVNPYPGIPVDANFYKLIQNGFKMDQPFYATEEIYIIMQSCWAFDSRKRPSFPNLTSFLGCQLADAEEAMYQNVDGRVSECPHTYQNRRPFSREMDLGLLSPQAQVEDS
Outline: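 Single-concentration screen on the Ambit KINOMEscan platform, run against a panel of 250–400 kinases. Per-kinase inhibition was also summarized as S(90), the fraction of kinases inhibited by more than 90%.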

[3] = tested on: Tyrosine-protein kinase ABL1 (Homo sapiens), P00519 [T315I]; experiment: Inhibition of ABL1 T315I mutant at 1 uM
Outline: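 Ambit KINOMEscan screen at a single concentration across a 250–400 kinase panel, recorded as percent inhibition. Selectivity was expressed as S(90), the fraction of kinases inhibited >90%.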

[4] = biological target: T2, Serine/threonine-protein kinase TAO1 (Homo sapiens) (UniProt Q7L7X3); experiment: Inhibition of TAO1 at 1 uM
T2 sequence (whole entry): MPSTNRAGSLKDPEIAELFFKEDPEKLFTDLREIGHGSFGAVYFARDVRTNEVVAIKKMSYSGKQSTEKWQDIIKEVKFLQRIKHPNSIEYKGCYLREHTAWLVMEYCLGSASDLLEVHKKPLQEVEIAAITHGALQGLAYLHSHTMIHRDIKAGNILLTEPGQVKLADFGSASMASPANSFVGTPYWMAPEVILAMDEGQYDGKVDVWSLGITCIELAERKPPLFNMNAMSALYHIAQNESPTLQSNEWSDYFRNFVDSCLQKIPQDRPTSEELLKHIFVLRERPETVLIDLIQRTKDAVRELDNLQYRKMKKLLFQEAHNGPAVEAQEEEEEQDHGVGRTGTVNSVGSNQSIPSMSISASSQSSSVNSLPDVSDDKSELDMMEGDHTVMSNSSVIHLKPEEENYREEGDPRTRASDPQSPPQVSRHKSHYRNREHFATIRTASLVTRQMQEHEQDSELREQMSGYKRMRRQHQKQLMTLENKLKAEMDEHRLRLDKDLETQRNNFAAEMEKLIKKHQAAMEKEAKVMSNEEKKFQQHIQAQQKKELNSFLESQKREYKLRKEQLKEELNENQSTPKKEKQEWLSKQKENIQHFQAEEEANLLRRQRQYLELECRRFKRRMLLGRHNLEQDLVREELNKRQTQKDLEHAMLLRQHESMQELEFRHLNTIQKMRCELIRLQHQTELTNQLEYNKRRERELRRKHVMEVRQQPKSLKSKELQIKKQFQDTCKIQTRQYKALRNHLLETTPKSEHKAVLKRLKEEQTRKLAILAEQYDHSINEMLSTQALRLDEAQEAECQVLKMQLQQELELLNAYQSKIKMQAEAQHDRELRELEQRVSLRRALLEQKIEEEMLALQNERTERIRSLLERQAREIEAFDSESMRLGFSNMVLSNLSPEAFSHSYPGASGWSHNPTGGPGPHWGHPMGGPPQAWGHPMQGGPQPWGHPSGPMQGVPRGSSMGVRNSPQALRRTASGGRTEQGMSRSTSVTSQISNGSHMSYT

[5] = biological target: T2, Serine/threonine-protein kinase TAO1 (Homo sapiens); experiment: Inhibition of TAOK1 at 1 uM
[6] = biological target: T3, Non-receptor tyrosine-protein kinase TNK1 (Homo sapiens) (UniProt Q13470); experiment: Inhibition of TNK1 at 1 uM
T3 sequence (whole entry): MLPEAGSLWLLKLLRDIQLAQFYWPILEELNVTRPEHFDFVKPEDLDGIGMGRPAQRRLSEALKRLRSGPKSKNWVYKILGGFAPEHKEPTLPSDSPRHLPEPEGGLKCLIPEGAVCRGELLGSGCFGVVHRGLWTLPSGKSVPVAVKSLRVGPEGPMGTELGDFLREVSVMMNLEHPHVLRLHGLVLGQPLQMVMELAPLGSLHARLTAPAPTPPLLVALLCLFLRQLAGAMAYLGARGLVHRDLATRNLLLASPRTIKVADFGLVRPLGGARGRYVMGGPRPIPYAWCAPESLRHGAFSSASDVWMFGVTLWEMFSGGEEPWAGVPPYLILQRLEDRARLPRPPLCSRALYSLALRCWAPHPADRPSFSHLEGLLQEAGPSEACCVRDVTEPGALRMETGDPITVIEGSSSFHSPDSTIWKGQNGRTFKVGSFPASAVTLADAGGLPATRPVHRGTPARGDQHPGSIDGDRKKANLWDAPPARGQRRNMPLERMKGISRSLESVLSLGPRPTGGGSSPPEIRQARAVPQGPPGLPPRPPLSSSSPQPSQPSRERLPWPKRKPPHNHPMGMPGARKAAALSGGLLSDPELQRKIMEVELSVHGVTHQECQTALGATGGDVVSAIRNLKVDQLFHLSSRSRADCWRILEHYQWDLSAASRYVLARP

Sequence of Mitogen-activated protein kinase kinase kinase 4 (Homo sapiens) (Q9Y6R4 whole entry): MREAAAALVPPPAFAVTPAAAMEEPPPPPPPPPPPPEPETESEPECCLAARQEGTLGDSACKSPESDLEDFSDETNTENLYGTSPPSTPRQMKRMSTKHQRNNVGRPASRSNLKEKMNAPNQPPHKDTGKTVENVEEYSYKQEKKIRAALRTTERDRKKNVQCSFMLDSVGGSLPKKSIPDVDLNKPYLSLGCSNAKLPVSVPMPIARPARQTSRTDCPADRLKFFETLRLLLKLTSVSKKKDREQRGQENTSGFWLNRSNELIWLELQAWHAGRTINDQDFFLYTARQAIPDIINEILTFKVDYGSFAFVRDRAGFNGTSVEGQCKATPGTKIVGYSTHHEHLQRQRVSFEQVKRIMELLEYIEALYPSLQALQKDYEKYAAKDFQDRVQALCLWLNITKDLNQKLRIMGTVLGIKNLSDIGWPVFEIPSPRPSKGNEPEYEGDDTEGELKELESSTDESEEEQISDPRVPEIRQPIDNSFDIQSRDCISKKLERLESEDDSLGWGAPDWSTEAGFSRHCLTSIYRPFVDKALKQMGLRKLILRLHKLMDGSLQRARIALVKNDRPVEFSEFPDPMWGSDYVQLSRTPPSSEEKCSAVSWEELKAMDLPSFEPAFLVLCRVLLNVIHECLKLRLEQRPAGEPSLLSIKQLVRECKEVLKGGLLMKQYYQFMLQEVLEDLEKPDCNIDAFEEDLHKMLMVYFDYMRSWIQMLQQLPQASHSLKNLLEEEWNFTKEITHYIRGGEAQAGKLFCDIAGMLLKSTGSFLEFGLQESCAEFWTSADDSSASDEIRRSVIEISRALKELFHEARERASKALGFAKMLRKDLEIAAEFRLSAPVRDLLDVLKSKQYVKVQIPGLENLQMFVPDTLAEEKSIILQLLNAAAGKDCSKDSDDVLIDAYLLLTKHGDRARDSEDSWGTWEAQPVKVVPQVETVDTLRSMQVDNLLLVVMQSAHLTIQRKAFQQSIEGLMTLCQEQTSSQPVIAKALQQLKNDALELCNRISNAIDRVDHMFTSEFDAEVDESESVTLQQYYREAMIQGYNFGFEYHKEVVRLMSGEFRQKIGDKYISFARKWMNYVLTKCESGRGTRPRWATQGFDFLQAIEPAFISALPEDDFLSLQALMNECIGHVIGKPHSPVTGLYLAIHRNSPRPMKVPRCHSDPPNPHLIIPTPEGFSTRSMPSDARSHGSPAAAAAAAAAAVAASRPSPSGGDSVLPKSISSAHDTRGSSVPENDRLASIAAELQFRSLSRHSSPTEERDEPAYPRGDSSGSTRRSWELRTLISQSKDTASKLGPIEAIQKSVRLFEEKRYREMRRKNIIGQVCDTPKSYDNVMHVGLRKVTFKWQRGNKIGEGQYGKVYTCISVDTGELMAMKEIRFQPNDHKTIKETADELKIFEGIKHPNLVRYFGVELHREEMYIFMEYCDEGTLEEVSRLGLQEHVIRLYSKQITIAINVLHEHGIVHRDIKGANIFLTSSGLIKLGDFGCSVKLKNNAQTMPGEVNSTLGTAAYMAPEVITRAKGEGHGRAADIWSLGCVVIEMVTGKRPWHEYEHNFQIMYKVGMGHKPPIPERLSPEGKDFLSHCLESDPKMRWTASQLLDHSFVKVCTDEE

CN1CCN(c2ccc(-c3cnc4c(c3)N(Cc3cc(F)ccc3F)CCN4)cn2)CC1
inhibition [1]: < 50%
inhibition [2]: 84.6%
inhibition [3]: 80.4%
inhibition [4]: < 50%
inhibition [5]: < 50%
inhibition [6]: 58.2%

CC(=O)N1CCN(c2cc(-c3cnc4c(c3)N(Cc3cc(Cl)ccc3C(F)(F)F)CCN4)ccn2)CC1
inhibition [1]: < 50%
inhibition [2]: 92%
inhibition [3]: < 50%
inhibition [4]: < 50%
inhibition [5]: < 50%
inhibition [6]: < 50%

CN1CCN(c2ccc(-c3cnc4c(c3)N(Cc3c(F)ccc(F)c3Cl)CCN4)cn2)CC1
inhibition [1]: < 50%
inhibition [2]: 83%
inhibition [3]: 95%
inhibition [4]: < 50%
inhibition [5]: < 50%
inhibition [6]: < 50%

FC(F)(F)c1ccc(Cl)cc1CN1CCNc2ncc(-c3ccnc(N4CCNCC4)c3)cc21
inhibition [1]: < 50%
inhibition [2]: 100%
inhibition [3]: < 50%
inhibition [4]: < 50%
inhibition [5]: < 50%
inhibition [6]: < 50%

CN1CCN(c2ccc(-c3cnc4c(c3)N(Cc3cc(Cl)ccc3Cl)CCN4)cn2)CC1
inhibition [1]: < 50%
inhibition [2]: 93%
inhibition [3]: < 50%
inhibition [4]: < 50%
inhibition [5]: < 50%
inhibition [6]: < 50%

O=C(c1ccc(-c2cnc3c(c2)N(Cc2cc(Cl)ccc2C(F)(F)F)CCN3)cc1)N1CCC(N2CCCC2)CC1
inhibition [1]: < 50%
inhibition [2]: 96.1%
inhibition [3]: 83.2%
inhibition [6]: 81.7%

O=C(O)c1ccc(-c2cnc3c(c2)N(Cc2cc(Cl)ccc2C(F)(F)F)CCN3)cc1
inhibition [1]: < 50%
inhibition [2]: < 50%
inhibition [6]: < 50%

CN1CCN(c2ccc(-c3cnc4c(c3)N(Cc3cc(Cl)ccc3C(F)(F)F)CCN4)cn2)CC1
inhibition [1]: < 50%
inhibition [2]: < 50%
inhibition [3]: < 50%
inhibition [4]: < 50%
inhibition [5]: < 50%
inhibition [6]: < 50%

O=C(c1ccc(-c2cnc3c(c2)N(Cc2cc(Cl)ccc2C(F)(F)F)CCN3)cc1)N1CCCCC1
inhibition [1]: < 50%
inhibition [2]: < 50%
inhibition [3]: < 50%
inhibition [6]: < 50%

COC1CCN(C(=O)c2ccc(-c3cnc4c(c3)N(Cc3cc(Cl)ccc3C(F)(F)F)CCN4)cc2)CC1
inhibition [2]: < 50%
inhibition [3]: < 50%
inhibition [6]: < 50%

— ChEMBL document CHEMBL1165965, “Synthesis and structure-activity relationships of 1,2,3,4-tetrahydropyrido[2,3-b]pyrazines as potent and selective inhibitors of the anaplastic lymphoma kinase” (Bioorg Med Chem, 2010)
